What was measured:
Assay type in all cases: cell-based
[1] = system: Non-Hodgkin Lymphoma cell lines; test: Viability assay; settings: initial screen hits, DLBCL cell lines, Fig. 1A
[2] = system: protein synthesis in DLBCL cells; test: O-propargyl puromycin; settings: concentrations relative to LD50, 4, 16 or 24 hours
Outline: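 DLBCL cells treated 4, 16 or 24 h with test compound, silvestrol or carboplatin, at concentrations scaled to each agent's LD50. Cells pulsed with O-propargyl puromycin, washed twice in PBS and click-labelled with Alexa-488 azide. Flow cytometry gave mean fluorescence on live-gated cells, normalised to DMSO. Mean ± SEM, n=3; unpaired two-tailed t-tests with Benjamini–Krieger–Yekutieli correction.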

NIH/3T3 cells = test: Viability
SNU-398 [3] = test: Viability assay in SNU-398 cells; settings: for type of effect on SNU-398 cells: 72-hour treatment
SNU-398 [4] = test: Western blot in SNU-398 cells; settings: 16 hours, 200 nM rapamycin, 100 nM silvestrol, 1 μM elatol

SMILES | activity against non-Hodgkin lymphoma (NHL) cell lines (LD50) [1] [µM] | protein synthesis measured by incorporation of OPP [2] | type of effect on SNU-398 cells (SNU-398 [3]) | activity against mTORC1 targets (phosphorylation of S6 and 4EBP1) (SNU-398 [4]) | also measured
C=C1CC[C@@](C)(c2cc(Br)c(C)cc2O)[C@H]1C [allolaurinterol, reference compound] | > 10 |  |  |  | 
N.N.O=C([O-])C1(C(=O)[O-])CCC1.[Pt+2] [carboplatin] |  | no significant decline |  |  | change in drug sensitivity on eIF4A1 knockdown (NIH/3T3 cells; NIH-3T3 shRLuc vs sh4A1): no change in drug sensitivity
CC(C)=C[C@@H]1C[C@H](C)c2c(O)cc(C)c3c2C1=C(C)C(=O)C3=O [elisabatin A, reference compound] | > 10 |  |  |  | 
CO[C@H]1C[C@@H]2CC[C@@H](C)[C@@](O)(O2)C(=O)C(=O)N2CCCC[C@H]2C(=O)O[C@H]([C@H](C)C[C@@H]2CC[C@@H](O)[C@H](OC)C2)CC(=O)[C@H](C)/C=C(\C)[C@@H](O)[C@@H](OC)C(=O)[C@H](C)C[C@H](C)/C=C/C=C/C=C/1C [rapamycin, reference compound] |  |  | cytostatic | potently inhibits phosphorylation | 
COC(=O)[C@H]1[C@@H](O)[C@@]2(O)c3c(OC)cc(O[C@@H]4O[C@@H]([C@H](O)CO)CO[C@H]4OC)cc3O[C@@]2(c2ccc(OC)cc2)[C@@H]1c1ccccc1 [silvestrol] |  | global decline of protein synthesis | highly cytotoxic | no activity | LD50 (SNU-398 [3]; SNU-398, 72-hour treatment): 41 nM; increased potency of silvestrol relative to elatol (NIH/3T3 cells; 3T3 fibroblasts, Fig. 5F): > 500 x
